Measurements taken from PMC11484934 (Nature Communications, 2024).

Legend:
recombinant PGAM1 [1] = target: T1, recombinant PGAM1 (Homo sapiens, UniProt P18669); assay: PGAM1 enzyme activity assay; type: biochemical; details: for effect on PGAM1 enzymatic activity: PGAM1 enzymatic assay
recombinant PGAM1 [2] = target: T1, recombinant PGAM1; assay: Histidine phosphorylation of recombinant PGAM1; type: biochemical; details: for PGAM1 phosphorylation / 3-pHis modification: immunoblotting and Phos-tag SDS-PAGE
Procedure, shortened: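 Recombinant human PGAM1 was incubated with test compound. It was then analysed by Phos-tag SDS-PAGE or by immunoblotting with monoclonal antibodies specific for N3-phosphohistidine (3-pHis) and 1-phosphohistidine (1-pHis).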

recombinant human PRPS1 = assay: Thermal shift assay with purified recombinant protein; type: binding; details: recombinant human PRPS1, FBP vs H2O, CBB staining
Procedure, shortened: (§1)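 Purified recombinant human protein (0.2 μg/μL) was treated with test compound or H2O for 30 min at 25 °C. It was split into six aliquots, each heated in parallel for 3 min at its set temperature, then spun 20,000 g for 20 min at 4 °C. Supernatants were run on SDS-PAGE and stained with Coomassie blue.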

PGM1 [3] = target: T2, PGM1 (Homo sapiens, UniProt P36871); assay: PGM1 enzyme activity assay; type: biochemical
T2 sequence (P36871 1-580 isoform P36871-2): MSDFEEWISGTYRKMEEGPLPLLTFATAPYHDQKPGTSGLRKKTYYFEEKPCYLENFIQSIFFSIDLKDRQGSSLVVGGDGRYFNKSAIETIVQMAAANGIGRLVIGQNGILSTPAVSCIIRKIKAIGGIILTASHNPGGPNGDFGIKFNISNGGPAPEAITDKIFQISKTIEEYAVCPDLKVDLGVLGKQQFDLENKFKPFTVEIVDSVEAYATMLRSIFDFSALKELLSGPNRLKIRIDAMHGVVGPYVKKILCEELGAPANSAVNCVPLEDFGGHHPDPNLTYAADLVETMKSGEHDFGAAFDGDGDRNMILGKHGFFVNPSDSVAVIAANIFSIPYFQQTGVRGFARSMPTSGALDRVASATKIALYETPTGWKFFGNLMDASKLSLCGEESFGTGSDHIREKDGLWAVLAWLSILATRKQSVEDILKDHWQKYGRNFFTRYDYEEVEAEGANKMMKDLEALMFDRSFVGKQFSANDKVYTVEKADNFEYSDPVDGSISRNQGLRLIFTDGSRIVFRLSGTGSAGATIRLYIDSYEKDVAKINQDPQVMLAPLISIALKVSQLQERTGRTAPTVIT

PMM2 [4] = target: T3, PMM2 (Homo sapiens, UniProt O15305); assay: PMM2 enzyme activity assay; type: biochemical
T3 sequence (O15305 1-246): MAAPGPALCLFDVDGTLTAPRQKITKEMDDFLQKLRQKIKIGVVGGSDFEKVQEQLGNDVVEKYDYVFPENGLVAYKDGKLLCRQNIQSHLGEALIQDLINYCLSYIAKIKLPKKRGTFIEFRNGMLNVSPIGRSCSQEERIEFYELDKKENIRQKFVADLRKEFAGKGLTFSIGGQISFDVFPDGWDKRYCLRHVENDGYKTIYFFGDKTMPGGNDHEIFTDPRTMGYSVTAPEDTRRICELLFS

PMM2 [5] = target: T3, PMM2; assay: Thermal shift assay with purified recombinant protein; type: binding; details: recombinant human PMM2, FBP vs H2O, CBB staining
Procedure, shortened: as §1

recombinant human RAN = assay: as above; type: binding; details: FBP vs H2O, CBB staining
Procedure, shortened: as §1

recombinant PGAM1 [6] = target: T1, recombinant PGAM1; assay: Microscale thermophoresis; type: binding
Procedure, shortened: (§2)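 Purified protein was labelled on lysines with a RED-NHS dye. It was mixed with test compound in 50 mM Tris-HCl pH 7.5, 100 mM NaCl, 0.05% Tween-20 and incubated 30 min at room temperature in the dark. The mix was loaded into capillaries for microscale thermophoresis on a Monolith NT.115.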

PGM1 [7] = target: T2, PGM1; assay: Microscale thermophoresis; type: binding
Procedure, shortened: as §2

recombinant human HDAC2 = recombinant human HDAC2 (Homo sapiens, UniProt Q92769); assay: Thermal shift assay with purified recombinant protein; type: binding; details: recombinant human HDAC2, FBP vs H2O, CBB staining
Sequence of recombinant human HDAC2 (Q92769 whole entry): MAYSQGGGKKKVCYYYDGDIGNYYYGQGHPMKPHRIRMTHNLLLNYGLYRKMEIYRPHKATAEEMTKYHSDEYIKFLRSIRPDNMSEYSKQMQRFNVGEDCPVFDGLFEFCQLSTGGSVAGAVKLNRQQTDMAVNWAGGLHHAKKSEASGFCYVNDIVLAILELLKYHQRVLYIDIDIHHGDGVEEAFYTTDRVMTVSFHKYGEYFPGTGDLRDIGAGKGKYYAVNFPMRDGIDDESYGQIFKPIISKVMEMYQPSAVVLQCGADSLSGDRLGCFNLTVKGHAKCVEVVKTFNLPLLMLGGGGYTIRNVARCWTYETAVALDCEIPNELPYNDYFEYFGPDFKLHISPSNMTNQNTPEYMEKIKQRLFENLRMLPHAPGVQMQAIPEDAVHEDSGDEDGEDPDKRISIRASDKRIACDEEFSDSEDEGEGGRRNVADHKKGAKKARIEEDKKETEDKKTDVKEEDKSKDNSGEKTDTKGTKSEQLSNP
Procedure, shortened: as §1

PGM1 [8] = target: T2, PGM1; assay: as above; type: binding; details: recombinant human PGM1, FBP vs H2O, CBB staining
Procedure, shortened: as §1

[9] = target: Flag-tagged PGAM1 in HEK293T cells (Homo sapiens, UniProt P18669); type: cell-based; details: 30 min, glucose-free medium
Sequence of Flag-tagged PGAM1 in HEK293T cells (P18669 whole entry): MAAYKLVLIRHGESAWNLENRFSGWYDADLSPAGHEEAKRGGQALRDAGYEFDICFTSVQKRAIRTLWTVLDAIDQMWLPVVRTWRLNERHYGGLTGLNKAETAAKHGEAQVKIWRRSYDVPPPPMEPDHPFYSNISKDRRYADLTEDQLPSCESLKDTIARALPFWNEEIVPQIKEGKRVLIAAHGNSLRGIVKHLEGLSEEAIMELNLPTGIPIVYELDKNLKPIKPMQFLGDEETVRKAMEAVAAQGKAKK

HepG2 cells [10] = assay: LC-MS/MS quantification of intracellular FBP concentrations; type: cell-based, human; details: HepG2 cells treated with 10 mM FBP, 30 min
Procedure, shortened: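 HepG2 cells (2 × 10^6/well, triplicates) were allowed to adhere overnight. They were treated 0.5 h with 10 mM test compound or H2O in 5 mM or 25 mM glucose medium. After PBS washes, cells were extracted in cold 80% MeOH containing 13C6-labelled internal standard (0.1 µg/mL), centrifuged and dried. Extracts were run by HILIC (BEH Amide) LC-MS/MS in negative mode, 10 mM NH4HCO3/MeCN.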

sgCTRL HepG2 cells [11] = assay: Glucose consumption, sgCTRL HepG2 cells; type: cell-based, human; details: FBP 10 mM, 30 min
Procedure, shortened: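 HepG2 cells were cultured overnight in 96 wells, then treated with H2O or 10 mM test compound for 0.5 h, or with H2O or 1 mM derivative for 24 h. Glucose consumption from the culture medium was measured with a glucose oxidase kit.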

HepG2 cells [12] = assay: Cell viability / proliferation assay; type: cell-based, human; details: sgCTRL HepG2, FBP 10 mM, 24 h, glucose-free medium
Procedure, shortened: (§3)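 HepG2 cells (5000/well) were allowed to adhere overnight. They were exposed 24 h to a dilution series of test compound in glucose-free or 5 mM glucose medium, or to derivatives in 25 mM glucose medium for 24 h or 48 h. Viability was read by CCK8 colorimetry. PGAM1-knockout cells were made with a LentiCRISPR v2 sgRNA (HEK293T-packaged lentivirus, polybrene 10 µg/mL for 24 h) and selected with puromycin.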

recombinant human OXSR1 = recombinant human OXSR1 (Homo sapiens, UniProt O95747); assay: Thermal shift assay with purified recombinant protein; type: binding; details: recombinant human OXSR1, FBP vs H2O, CBB staining
Sequence of recombinant human OXSR1 (O95747 whole entry): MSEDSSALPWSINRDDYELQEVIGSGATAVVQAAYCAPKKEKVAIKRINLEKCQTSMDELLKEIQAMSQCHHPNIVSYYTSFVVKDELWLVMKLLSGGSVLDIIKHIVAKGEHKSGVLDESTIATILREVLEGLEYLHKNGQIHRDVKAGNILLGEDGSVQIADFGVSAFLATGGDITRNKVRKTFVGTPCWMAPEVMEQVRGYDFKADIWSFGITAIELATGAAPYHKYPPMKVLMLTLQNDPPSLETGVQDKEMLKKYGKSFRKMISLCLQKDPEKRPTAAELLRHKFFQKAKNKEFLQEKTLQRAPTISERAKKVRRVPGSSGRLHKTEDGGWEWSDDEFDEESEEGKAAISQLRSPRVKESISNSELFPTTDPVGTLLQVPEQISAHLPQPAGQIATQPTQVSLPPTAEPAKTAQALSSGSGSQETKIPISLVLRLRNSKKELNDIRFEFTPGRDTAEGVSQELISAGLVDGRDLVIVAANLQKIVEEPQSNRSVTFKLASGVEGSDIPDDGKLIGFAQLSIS
Procedure, shortened: as §1

sgCTRL HepG2 cells [13] = assay: Lactate production, sgCTRL HepG2 cells; type: cell-based, human; details: FBP 10 mM, 30 min
Procedure, shortened: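 HepG2 cells were cultured overnight in 96 wells, then treated with H2O or 10 mM test compound for 0.5 h, or with H2O or 1 mM derivative for 24 h. Lactate in the culture medium was measured with a lactate assay kit.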

HepG2 cells [14] = assay: LC-MS/MS detection of 3-PG and 2-PG; type: cell-based, human; details: 10 mM FBP, 30 min
Procedure, shortened: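 HepG2 cells (2 × 10^6/well, triplicates) were treated with 10 mM test compound for 0.5 h in 5 mM glucose, or H2O as control. Cells were extracted in cold 80% MeOH and analysed by HILIC LC-MS/MS in negative mode. The 3-PG and 2-PG fraction came from the m/z 97/(79 + 97) fragment ratio against standard-mixture curves. Values were scaled to the WT total mono-PG concentration.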

PGAM1-H11A = target: T4, PGAM1-H11A (Homo sapiens, UniProt P18669, H11A); assay: PGAM1 enzyme activity assay, H11A mutant; type: biochemical
T4 sequence (P18669 1-254 H11A): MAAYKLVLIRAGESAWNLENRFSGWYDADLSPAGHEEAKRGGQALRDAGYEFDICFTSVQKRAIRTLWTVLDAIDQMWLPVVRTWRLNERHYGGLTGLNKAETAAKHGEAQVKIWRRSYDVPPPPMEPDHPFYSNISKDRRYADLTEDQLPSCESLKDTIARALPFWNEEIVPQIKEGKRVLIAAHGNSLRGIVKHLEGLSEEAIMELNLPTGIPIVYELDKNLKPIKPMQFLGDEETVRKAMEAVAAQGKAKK

PMM2 [15] = target: T3, PMM2; assay: Microscale thermophoresis; type: binding
Procedure, shortened: as §2

sgPGAM1 HepG2 cells = assay: Cell viability / proliferation assay; type: cell-based, human; details: sgPGAM1 HepG2, FBP 10 mM, 24 h, glucose-free medium
Procedure, shortened: as §3

recombinant human GAPDH = recombinant human GAPDH (Homo sapiens, UniProt P04406); assay: Thermal shift assay with purified recombinant protein; type: binding; details: FBP vs H2O, CBB staining
Sequence of recombinant human GAPDH (P04406 43-335): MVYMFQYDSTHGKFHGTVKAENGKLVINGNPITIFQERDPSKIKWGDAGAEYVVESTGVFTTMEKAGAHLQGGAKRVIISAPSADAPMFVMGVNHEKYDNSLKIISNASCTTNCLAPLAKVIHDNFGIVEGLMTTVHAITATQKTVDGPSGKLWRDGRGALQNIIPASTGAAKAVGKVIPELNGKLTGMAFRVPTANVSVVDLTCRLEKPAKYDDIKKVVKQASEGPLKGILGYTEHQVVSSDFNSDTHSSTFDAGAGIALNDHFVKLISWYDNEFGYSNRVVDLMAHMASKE
Procedure, shortened: as §1

T1 sequence (P18669 whole entry): as the sequence (P18669 whole entry) above

Compound: D-mannose-6-phosphate [M6P]
- effect on PGAM1 enzymatic activity (recombinant PGAM1 [1]): did not regulate the enzymatic activity

Compound: fructose-6-phosphate [F6P]
- effect on PGAM1 enzymatic activity (recombinant PGAM1 [1]): did not regulate the enzymatic activity

Compound: D-glucose-6-phosphate [G6P]
- effect on PGAM1 enzymatic activity (recombinant PGAM1 [1]): did not regulate the enzymatic activity

Compound: fructose-1-phosphate [F1P]
- effect on PGAM1 enzymatic activity (recombinant PGAM1 [1]): did not regulate the enzymatic activity

Compound: C=C(OP(=O)(O)O)C(=O)O [PEP, phosphoenolpyruvate, reference compound]
- PGAM1 phosphorylation / 3-pHis modification (recombinant PGAM1 [2]; recombinant PGAM1): weak phosphorylation

Compound: O=P(O)(O)O[C@H]1O[C@H](CO)[C@@H](O)[C@H](O)[C@H]1O [G1P, α-D-glucose-1-phosphate]
- effect on PGAM1 enzymatic activity (recombinant PGAM1 [1]): did not regulate the enzymatic activity

Compound: O=C(COP(=O)(O)O)[C@@H](O)[C@H](O)[C@H](O)COP(=O)(O)O [FBP, fructose-1,6-bisphosphate]
- thermal stability of recombinant protein (recombinant human PRPS1): increased
- EC50 (recombinant PGAM1 [1]): 480 µM
- effect on PGAM1 enzymatic activity (recombinant PGAM1 [1]): could activate the enzyme
- IC50 (PGM1 [3]): 2790 µM
- IC50 (PMM2 [4]): 7910 µM
- thermal stability of recombinant protein (PMM2 [5]): increased
- thermal stability of recombinant protein (recombinant human RAN): reduced
- concentration able to phosphorylate PGAM1 (recombinant PGAM1 [2]; concentration-dependent immunoblotting, recombinant PGAM1): 1 mM
- PGAM1 phosphorylation / 3-pHis modification (recombinant PGAM1 [2]; recombinant PGAM1): act as a phosphate donor to form 3-pHis modification
- time after which 3-pHis modification decayed (recombinant PGAM1 [2]; time-dependent PGAM1 histidine phosphorylation): > 4 h
- Kd (recombinant PGAM1 [6]): 166 µM
- Kd (PGM1 [7]): 235 µM
- thermal stability of recombinant protein (recombinant human HDAC2): reduced
- thermal stability of recombinant protein (PGM1 [8]): increased
- histidine phosphorylation of Flag-tagged PGAM1 in living cells [9]: Dose-dependent histidine phosphorylation
- intracellular FBP concentration after exogenous treatment (HepG2 cells [10]): 1.435 ± 0.062 mM
- glucose consumption (sgCTRL HepG2 cells [11]): significant increases
- cell proliferation (HepG2 cells [12]): significantly upregulated
- thermal stability of recombinant protein (recombinant human OXSR1): reduced
- lactate production (sgCTRL HepG2 cells [13]): significant increases
- 2-PG/3-PG ratio (HepG2 cells [14]): significant increased
- activation effect towards PGAM1-H11A mutant (PGAM1-H11A): lost its activation effect
- Kd (PMM2 [15]): 247 µM
- effect on cell proliferation in PGAM1-knockout cells (sgPGAM1 HepG2 cells): abolished
- thermal stability of recombinant protein (recombinant human GAPDH): increased
